Screening data: PubChem BioAssay, Columbia University Molecular Screening Center
The entries come from a sample that favours hits as a whole.
INS promoter act – TRM-6 insulin promoter activation. TRM-6 cells, insulin promoter eGFP reporter, imaging; plate-scaled: unstimulated 0, stimulated control 100. AID 1296. activation, % at 2 µM. 130,000 tested, 0.81% active;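 active = activation at 2 µM above a set limit, confirmed on inspection of the cell images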;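 also: share of cells whose green reporter signal exceeds an intensity cutoff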
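Test system: human fetal islet-derived TRM-6 cells with tamoxifen-inducible insulin promoter–eGFP reporter; schedule: overnight tamoxifen, then two-day compound incubation at 37 °C; measured by: high-content imaging of fixed cells with Hoechst nuclear stain; evaluation: percent cells above green-intensity threshold, converted to percent activation versus plate controls; control set: stimulated and unstimulated wells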
Large screens that a line does not name were inactive.

CCOc1ccc(N2C(=O)C3C(c4ccccc4F)NN(C(=O)c4ccc(C)cc4)C3C2=O)cc1 (configuration not stated)	none
O=C(NCCc1cccs1)C1CC(c2ccc([N+](=O)[O-])cc2)=NO1 (configuration not stated)	none
C=CCn1c(CCNC(=O)c2ccccc2F)nnc1SCC(=O)Nc1nc2ccccc2s1	none
Cn1cc(/C=C2/SC(=O)N(CC(=O)Nc3ccc4c(c3)OCO4)C2=O)c2ccccc21	none
CC(=O)c1cc(-c2ccccc2)n(CC(=O)Nc2cc(C)cc(C)c2)c1C	none
Cc1ccc(/C=C/C(=O)NCc2ccccn2)o1	none
O=C(O)c1cc(/C=N\O)ccc1OCc1ccccc1	none
CCCNC(=O)NC(=O)CSc1ccc2c(c1)OCCO2	none
COC(=O)C1=CC(C(=O)c2cccs2)=NN(c2ccc(OC)cc2)C1C(=O)OC (configuration not stated)	none
Cc1ccc(CNC(=O)CCS(=O)(=O)c2ccc(Br)s2)cc1	none
Cc1c(Cl)c(C(=O)NC2C3CC4CC(C3)CC2C4)nn1C (configuration not stated)	none
CCNc1nc(NCC)nc(SCCOc2ccc(C)cc2)n1	none
CCOC(=O)c1ccc(NC(=O)C(=O)NCc2ccc(/C=C(/C#N)C(=O)NCCOC)o2)cc1	none
Cc1cc(C)cc(N(CC(=O)N2CCOCC2)S(=O)(=O)c2ccccc2)c1	none
Cc1cc(NCCO)nc(-n2nc(C)cc2C)n1	none
COc1ccc2c(-c3ccccc3)cc(SCC(=O)NC(N)=O)nc2c1	none
COc1ccc(NC(=O)c2ccc(COc3ccccc3)o2)cc1	none
Cc1c(C(=O)Nc2cc(S(=O)(=O)N3CCOCC3)ccc2N2CCOCC2)oc2ccccc12	none
COCc1cc(C)nc(Nc2ccccc2C)c1C#N	INS promoter act 408.1
COC(=O)c1c(-c2ccccc2Cl)noc1/C=C/N(C)C	none
O=Cc1cn(CC(=O)N2CCOCC2)c2ccccc12	INS promoter act 411
CCCN1C(=O)/C(=C/c2ccncc2)SC1=S	none
CS(=O)(=O)c1ccc(-c2nnn(CC(N)=O)n2)cc1	none
Nn1c(Cc2ccccc2)n[nH]c1=S	INS promoter act 486
Cn1c(CNC(=O)c2ccc(F)cc2)nc2ccccc21	none
Cc1ccc(/C=N/N2CCN(Cc3ccc(Cl)cc3)CC2)o1	none
O=C(CN1C(=O)S/C(=C/C=C/c2ccccc2)C1=O)Nc1ccc(C(=O)O)cc1	INS promoter act 550.0
C#CCSc1nc2ccccc2n1C(=O)c1ccc(S(=O)(=O)N2CCCCC2)cc1	none
COc1ccc(Nc2ccc3nnc(-c4ccc(Br)cc4)n3n2)cc1	none
CNC(=O)/C(C#N)=C\c1ccc(CNS(=O)(=O)c2ccccc2)o1	none
CCOC(=O)c1c(NC(=O)Cc2cccs2)sc(C(=O)NC2CCCCC2)c1C	INS promoter act 153
CCc1cc2c(=O)c(-c3cnn(-c4ccccc4)c3)c(C(F)(F)F)oc2c(CN(C)C)c1O	none
CC(=NC1CC1)C1=C(O)c2ccccc2C1=O	none
CCCCN1C(=O)C(O)(CC(=O)c2ccccc2OC)c2ccccc21 (configuration not stated)	none
CCCCCCCCNC(=O)/C(C#N)=C/c1ccc(SC)cc1	none
COc1ccc(C2Nc3ccccc3C(=O)N2Cc2ccco2)cc1COc1ccc(NC(C)=O)cc1 (configuration not stated)	none
Cc1nc2ccccn2c1C(=O)NCC(C)C	none
C=CCn1c(=NC(=O)CN2C(=O)CCC2=O)sc2cc(S(N)(=O)=O)ccc21	none
CCOC(=O)C1CCN(C(=O)COc2ccc(Cl)cc2)CC1	none
OC(COCc1ccco1)CN1CCN(C(c2ccccc2)c2ccccc2)CC1 (configuration not stated)	INS promoter act 128.6
CCCCn1nnnc1SCC(=O)NCc1ccccc1	none
OC(CN1C2=NCCN2c2ccccc21)c1ccc(Br)cc1 (configuration not stated)	none
O=S(=O)(NCc1ccc(Cl)cc1)c1ccc(Cl)nc1	none
Cn1nc(-c2ccccc2)c2nc3ccccc3nc21	INS promoter act 150
O=C(Nc1nnc(-c2cccs2)o1)c1ccc(S(=O)(=O)N2CCOCC2)cc1	none
N=c1oc2c3c4c(cc2cc1C(=O)Nc1ccccc1)CCCN4CCC3	INS promoter act 900
O=[N+]([O-])c1ccc(COc2ccccc2/C=N/O)cc1	INS promoter act 529
CCOc1cc(C(=O)N(C)Cc2cc3cc(OC)ccc3[nH]c2=O)cc(OCC)c1OCC	none
CC(C)NC(=O)/C(C#N)=C\c1ccc(N(C)C)o1	INS promoter act 560
O=C(COC(=O)CNS(=O)(=O)c1ccccc1)Nc1ccc(Cl)cn1	none
CN(Cc1cccs1)CC(O)COCc1ccco1 (configuration not stated)	none
CC(=O)Nc1ccc2ccc3cccc4ccc1c2c34	none
